Results on 17 compounds are retold here after ChEMBL document CHEMBL1147691, “Quinol fatty alcohols as promoters of axonal growth” (Bioorg Med Chem Lett, 2006).

Molecules are shown by their SMILES.

The term IC50 denotes the concentration at which inhibition is half-maximal.

In assay [1] the test system is Radical scavenging activity. Nature of the assay: Hydroxyl radical scavenging activity by ABTS assay. The class given is functional. The procedure, abridged:
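Competition assay for hydroxyl-radical scavenging in ethanolic medium: hydroxyl radicals oxidise ABTS to the stable ABTS•+ radical cation, read by absorbance at 405 nm. IC50 is the concentration giving a 50% decrease in ABTS•+, reported as the mean of three experiments.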

Assay [2] deals with Cortical neurone. Nature of the assay: Growth promoting activity in axon relative to control. The assay is classed as functional, Mus musculus. Set-up: concentration or dose not given beside the values. A digest of the protocol: (§1)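 Cortical neurons from E15 mouse embryos, trypsin-dissociated, grown 24 h on poly-L-lysine coverslips (37 °C, 5% CO2). On day 2, compound added for 24 h under the same conditions. On day 3, cells fixed and immunostained with anti-phosphoneurofilament (SMi312) and an Alexa488 secondary. Axonal growth given as % variation from control conditions; means ± SEM.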

The subject of assay [3] is Cortical neurone. Nature of the assay: Growth promoting activity in axon at 1 nM in presence of 100 ng/ml Sema3A of glial scar. The assay is classed as functional, Mus musculus. The procedure, abridged:
as §1

In assay [4] the test system is Cortical neurone. Nature of the assay: Growth promoting activity in axon at 1 nM. The class given is functional, Mus musculus. The procedure, abridged: as §1
Assay [5] relates to Cortical neurone. Nature of the assay: Growth promoting activity in axon at 1 nM in presence of 1 ug/ml myelin protein of glial scar. The class given is functional, Mus musculus. A digest of the protocol: as §1
In assay [6] the test system is Cortical neurone. Kind of assay: Growth promoting activity in axon at 1 nM in presence of 10 ug/ml myelin protein of glial scar. The assay is classed as functional, Mus musculus. A digest of the protocol:
as §1

Assay [7] concerns Cortical neurone. Kind of assay: Growth promoting activity in axon at 100 nM. The class given is functional, Mus musculus. The procedure, abridged: as §1
Assay [8] concerns Cortical neurone. Nature of the assay: Growth promoting activity in axon at 100 nM in presence of 10 ug/ml myelin protein of glial scar. The class given is functional, Mus musculus. A digest of the protocol:
as §1

The test system of assay [9] is Cortical neurone. Kind of assay: Growth promoting activity in axon at 100 nM in presence of 100 ng/ml Sema3A of glial scar. The class given is functional, Mus musculus. A digest of the protocol: as §1
Assay [10] concerns Cortical neurone. Nature of the assay: Growth promoting activity in axon at 100 nM in presence of 1 ug/ml myelin protein of glial scar. The assay is classed as functional, Mus musculus. A digest of the protocol: as §1

On to `COc1cc(OC)c(OC)cc1CCCCCCCCCCCCCCCCCCO`, for which, in assay [1], the IC50 was 720 µM. For the same compound, the Activity in the assay on Cortical neurone [2] is given as 106%.
In the case of `COc1cc(CCCCCCCCCCCCCCCCO)c(OC)c(OC)c1OC`, the Activity with Cortical neurone [2] is 127%.
In assay [1], `COc1cc(OC)c(OC)cc1CCCCCCCCCCCCCCO` registered an IC50 of 720 µM. Further, in the assay with Cortical neurone [2], the Activity was found to be 109%.
For `COc1cc(OC)c(OC)cc1CCCCCCCCCCCCCCCO`, the IC50 in assay [1] amounted to 720 µM. Also, the Activity in the assay with Cortical neurone [2] is on record as 152%.
On to `COc1ccc(OC)c(CCCCCCCCCCCCCCCO)c1`, for which the half-inhibitory concentration (IC50) in assay [1] is > 10000 µM. Also, the Activity with Cortical neurone [3] is listed as 12.4%; in the assay with Cortical neurone [4], 81%; in the assay on Cortical neurone [2] it was 181%; in the assay on Cortical neurone [5], 18.4%; in the assay with Cortical neurone [6] it was -5.3%.
With `COc1cc(CCCCCCCCCCCCCCCCCCO)c(OC)c(OC)c1OC`, the Activity with Cortical neurone [2] is recorded as 103%.
For `COc1ccc(OC)c(CCCCCCCCCCCCO)c1`, the 50% inhibitory concentration (IC50) in assay [1] was > 10000 µM. Moreover, in the assay with Cortical neurone [2], the Activity amounted to 109%.
In the case of `COc1cc(CCCCCCCCCCCCCCCO)c(OC)c(OC)c1OC`, the Activity in the assay on Cortical neurone [2] was determined as 158%.
In assay [1], `COc1cc(OC)c(OC)cc1CCCCCCCCCCCCO` yielded an IC50 of 720 µM. Besides, the Activity with Cortical neurone [2] came to 108%.
With `COc1cc(CCCCCCCCCCCCO)c(OC)c(OC)c1OC`, in the assay on Cortical neurone [2], the Activity is on record as 100%.
On to `COc1ccc(OC)c(CCCCCCCCCCCCCCCCO)c1`, for which, in [1], the half-inhibitory concentration (IC50) was > 10000 µM. Also, the Activity with Cortical neurone [2] came out at 120%.
Take `COc1ccc(OC)c(CCCCCCCCCCCCCCCCCCO)c1`: the IC50 in assay [1] was > 10000 µM. Besides, the Activity in the assay with Cortical neurone [2] was 109%.
In the case of `CC1=C(CCCCCCCCCCCCCCCO)C(C)(C)CCC1=O`, the IC50 in [1] is > 10000 µM. The Activity is listed as 80% in the assay on Cortical neurone [7]; 5% with Cortical neurone [8]; 10.2% in the assay with Cortical neurone [9]; 150% in the assay on Cortical neurone [2]; 28.8% in the assay with Cortical neurone [10].
On to `COc1cc(CCCCCCCCCCCCCCO)c(OC)c(OC)c1OC`, for which, in the assay on Cortical neurone [2], the Activity is listed as 108%.
For the compound `COc1ccc(OC)c(CCCCCCCCCCCCCCO)c1`, the IC50 in [1] was > 10000 µM. Moreover, the Activity in the assay with Cortical neurone [2] came to 110%.
For `COc1cc(OC)c(OC)cc1CCCCCCCCCCCCCCCCO`, in that order: 720 µM and 135%.
Take `Cc1c(C)c2c(c(C)c1O)CCC(C)(C(=O)O)O2` (stereo unspecified) [TROLOX]: half-maximal inhibition in assay [1] (IC50) was put at 600 µM.
